The test system of data set [1] is Plasmodium cynomolgi. Briefly: Antimalarial activity against sporozoite stage of Plasmodium cynomolgi infected in rhesus monkey assessed as radical curative activity measured for 90 days. The class given is functional, organism-based.
Data set [2] concerns Mus musculus. Briefly: Toxicity in mouse infected with blood stage of Plasmodium berghei assessed as mortality at 160 mg/kg, sc measured on day 1. The class given is organism-based. More on the design: dose 160 mg/kg, route subcutaneous. The settings on record: in vivo.
The subject of data set [3] is Leishmania donovani. Briefly: Potency index, ratio of glucantime to compound for antileishmanial activity against Leishmania donovani infected in hamster assessed as 90% suppression of parasitemia at 13 mg/kg/day, im bid administered 4 days measured for 8 days. The class given is functional. The conditions noted are these: route intramuscular. Summed up: (§1)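 Hamsters infected with Leishmania donovani were assessed in an 8-day test. Seven animals per drug level received 208, 52 or 13 mg/kg/day. Percent suppression of parasites was calculated against infected, untreated controls (seven to ten animals). Glucantime index G = SD90 of Glucantime / SD90 of the new drug, where SD90 is the dose giving 90% parasite suppression.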

The subject of data set [4] is Plasmodium berghei. Briefly: Antimalarial activity against blood stage of Plasmodium berghei infected in mouse assessed as increase in mean survival time at 160 mg/kg, sc. The class given is functional. The settings on record: route subcutaneous.
In data set [5] the test system is Mus musculus. As to the kind of experiment: Toxicity in mouse infected with blood stage of Plasmodium berghei assessed as mortality at 640 mg/kg, sc measured on day 5. The class given is organism-based. More on the design: dose 640 mg/kg, route subcutaneous. The conditions noted are these: in vivo. Summed up:
(§2)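 P. berghei-infected mice, five per group, after subcutaneous dosing. Deaths occurring 2 to 5 days after drug administration are scored as drug toxicity rather than infection.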

Data set [6] relates to Plasmodium berghei. As to the kind of experiment: Antimalarial activity against blood stage of Plasmodium berghei infected in mouse assessed as increase in mean survival time at 80 mg/kg, sc. It counts as functional. The conditions noted are these: route subcutaneous.
The test system of data set [7] is Mus musculus. As to the kind of experiment: Toxicity in mouse infected with blood stage of Plasmodium berghei assessed as mortality at 320 mg/kg, sc measured on day 5. It counts as organism-based. Further details: dose 320 mg/kg, route subcutaneous. The conditions noted are these: in vivo. The procedure, abridged: as §2
Data set [8] relates to Leishmania donovani. As to the kind of experiment: Potency index, ratio of glucantime to compound for antileishmanial activity against Leishmania donovani infected in hamster assessed as 90% suppression of parasitemia at 13 to 208 mg/kg/day, im bid administered 4 days measured for 8 days. The settings on record: route intramuscular. It counts as functional. The procedure, abridged: as §1

In data set [9] the test system is Schistosoma mansoni. Briefly: Antiparasitic activity against Schistosoma mansoni infected in mouse assessed as survival up to 49 days at 1280 mg/kg, sc administered through peanut oil on day 2 post infection. The class given is functional, organism-based. Further details: dose 1280 mg/kg.
For data set [10], the system named is Mus musculus. As to the kind of experiment: Toxicity in mouse infected with blood stage of Plasmodium berghei assessed as mortality at 160 mg/kg, sc measured on day 2. It counts as organism-based. More on the design: route subcutaneous, dose 160 mg/kg. The conditions noted are these: in vivo. Summed up: as §2
Data set [11] concerns Plasmodium berghei. As to the kind of experiment: Antimalarial activity against blood stage of Plasmodium berghei infected in mouse assessed as increase in mean survival time at 320 mg/kg, sc. The class given is functional. The conditions noted are these: route subcutaneous.
In data set [12] the test system is Mus musculus. As to the kind of experiment: Toxicity in mouse infected with blood stage of Plasmodium berghei assessed as mortality at 80 to 640 mg/kg, sc measured for 5 days. The class given is organism-based. The settings on record: in vivo, 120 h. Further details: dose 80-640 mg/kg, route subcutaneous. Summed up:
as §2

Data set [13] relates to Plasmodium berghei. Briefly: Antimalarial activity against blood stage of Plasmodium berghei infected in mouse assessed as increase in mean survival time at 640 mg/kg, sc. The class given is functional. The conditions noted are these: route subcutaneous.
The test system of data set [14] is Leishmania donovani. Briefly: Potency index, ratio of glucantime to compound for antileishmanial activity against Leishmania donovani infected in hamster assessed as 90% suppression of parasitemia at 3.25 mg/kg/day, im bid administered 4 days measured for 8 days. It counts as functional. The settings on record: route intramuscular.
Data set [15] relates to Leishmania donovani. As to the kind of experiment: Antileishmanial activity against Leishmania donovani infected in hamster assessed as inhibition of parasitemia at 52 mg/kg/day, im bid administered for 4 days relative to control. The class given is functional. The conditions noted are these: 96 h, route intramuscular. Summed up:
as §1

Data set [16] concerns Mus musculus. Briefly: Toxicity in mouse infected with blood stage of Plasmodium berghei assessed as mortality at 640 mg/kg, sc measured on day 2. Further details: dose 640 mg/kg, route subcutaneous. The conditions noted are these: in vivo. It counts as organism-based. The procedure, abridged:
as §2

In data set [17] the test system is Mus musculus. Briefly: Toxicity in mouse infected with blood stage of Plasmodium berghei assessed as mortality at 320 mg/kg, sc measured on day 2. Further details: dose 320 mg/kg, route subcutaneous. It counts as organism-based. The conditions noted are these: in vivo. Summed up: as §2
Data set [18] concerns Leishmania donovani. Briefly: Potency index, ratio of glucantime to compound for antileishmanial activity against Leishmania donovani infected in hamster assessed as 90% suppression of parasitemia at 208 mg/kg/day, im bid administered 4 days measured for 8 days. The settings on record: route intramuscular. The class given is functional. Summed up:
as §1

The test system of data set [19] is Mus musculus. Briefly: Toxicity in mouse infected with blood stage of Plasmodium berghei assessed as mortality at 640 mg/kg, sc measured on day 3. It counts as organism-based. Further details: dose 640 mg/kg, route subcutaneous. The conditions noted are these: in vivo. The procedure, abridged: as §2
In data set [20] the test system is Trypanosoma brucei rhodesiense. As to the kind of experiment: Antitrypanosomal activity against blood stage of Trypanosoma rhodesiense infected in mouse. The class given is functional, organism-based.

Experimental findings from ChEMBL document CHEMBL3244124, “Synthesis of 2-substituted primaquine analogues as potential antimalarials” (J Med Chem, 1978) are described below.

Structures are written as SMILES. The source made the active and inactive calls. The rule behind the calls is not given here.

Take `COc1cc(NC(C)CCCN)c2nc(OC)ccc2c1.O=C(O)/C=C\C(=O)O` (stereo unspecified): the result in [1] was inactive. For the same compound, the Activity result in data set [2], in [5] and in data set [7] was “Toxic” in each case. In addition, the Ratio in data set [3] is given as 2.4. In addition, the Survival was found to be 7.9 days in data set [4] and 6.1 days in data set [6].

Regarding `COc1cc(NC(C)CCCN)c2nc(N)ccc2c1.O=C(O)/C=C\C(=O)O` (stereo unspecified), the Ratio in data set [8] stood at 0. For the same compound, the result in data set [9] was inactive.

On to `COc1cc(NC(C)CCCN)c2ncccc2c1` (stereo unspecified) [PRIMAQUINE], for which the values for the Survival in data set [4] and in data set [6] were 10.8 days and 9.4 days, respectively. The Activity entry in data set [10], in [5] and in data set [7] was “Toxic” in each case. For the same compound, the Ratio in [8] came to 0.96.

On to `CCc1ccc2cc(OC)cc(NC(C)CCCN)c2n1.O=C(O)/C=C\C(=O)O` (stereo unspecified), for which the outcome in [1] and in [9] was inactive. For the same compound, the Survival turned out to be 9.9 days in data set [11], 13.9 days in [13], 8.3 days in [4] and 6.7 days in [6]. In data set [12], the Activity entry is recorded as “Non-toxic”. For the same compound, in [14], the Ratio worked out at 10.

On to `COc1cc(NC(C)CCCN)c2nc(N(C)C)ccc2c1.O=C(O)/C=C/C(=O)O` (stereo unspecified), for which the Activity entry in data set [2], in data set [5] and in [7] was “Toxic” each time. The inhibition in vivo – broadly, how much of the control response was suppressed – at 52 mg/kg/day in [15] amounted to 99%. Also, the Survival in data set [4] came to 5.2 days; in [6] it was 4.9 days.

For the compound `C=Cc1ccc2cc(OC)cc(NC(C)CCCN)c2n1.O=C(O)/C=C/C(=O)O` (stereo unspecified), the Survival in data set [11] amounted to 5.3 days; in data set [13] it was 7.9 days; in [4], 3.3 days; in data set [6], 2.9 days. For the same compound, the Activity entry in data set [16], in data set [10] and in [17] was “Toxic” each time.

In the case of `COc1cc(NC(C)CCCN)c2nc(Cl)ccc2c1.O=C(O)/C=C\C(=O)O` (stereo unspecified), the result in [1] and in data set [20] was inactive. For the same compound, the Survival in [11] was 4 days; in data set [13], 5.5 days; in data set [4], 3 days; in data set [6], 1.2 days. Further, the Ratio in [18] stood at 0.3. Also, the Activity entry in [19], in data set [10] and in [17] was “Toxic” each time.
